Source: ChEMBL document CHEMBL1629459, “Microarray and molecular analyses of the azole resistance mechanism in Candida glabrata oropharyngeal isolates” (2010)
In brackets after ≈: the same amount, converted by molar mass.

How the values were obtained:
Format in all cases: functional
[1] = test system: Nakaseomyces glabratus; experiment: Antifungal activity against Candida glabrata isolate Cg8R with CgPDR1 W297S
Outline: (§1)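 Fluconazole susceptibility by modified CLSI (NCCLS) broth microdilution. Medium was buffered RPMI with 2% glucose added. Inoculum was 250 cells per well, incubated at 37°C for 48 h. MIC was read as the concentration giving 80% growth reduction (MIC80). Clinical oropharyngeal isolates were cultured on YPD or on minimal medium (yeast nitrogen base plus 2% glucose).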

[2] = test system: Nakaseomyces glabratus; experiment: Antifungal activity against Candida glabrata isolate Cg12R with CgPDR1 G348A mutant; outline: as §1
[3] = test system: Nakaseomyces glabratus; experiment: Antifungal activity against Candida glabrata isolate Cg18R with CgPDR1 L344S mutant; outline: as §1
[4] = test system: Nakaseomyces glabratus; experiment: Antifungal activity against Candida glabrata isolate Cg5S; outline: as §1
[5] = test system: Nakaseomyces glabratus; experiment: Antifungal activity against Candida glabrata isolate Cg3S; outline: as §1
[6] = test system: Nakaseomyces glabratus; experiment: Antifungal activity against Candida glabrata isolate Cg4R with CgPDR1 S391L mutant; outline: as §1
[7] = test system: Nakaseomyces glabratus; experiment: Antifungal activity against Candida glabrata isolate Cg7S; outline: as §1
[8] = test system: Nakaseomyces glabratus; experiment: Antifungal activity against Candida glabrata isolate Cg21S; outline: as §1
[9] = test system: Nakaseomyces glabratus; experiment: Antifungal activity against Candida glabrata isolate Cg16R with CgPDR1 R772I mutant; outline: as §1
[10] = test system: Nakaseomyces glabratus; experiment: Antifungal activity against Candida glabrata isolate Cg13S; outline: as §1
[11] = test system: Nakaseomyces glabratus; experiment: Antifungal activity against Candida glabrata isolate Cg2R with CgPDR1 F575L mutant; outline: as §1
[12] = test system: Nakaseomyces glabratus; experiment: Antifungal activity against Candida glabrata isolate Cg14R with CgPDR1 N764I mutant; outline: as §1
[13] = test system: Nakaseomyces glabratus; experiment: Antifungal activity against Candida glabrata isolate Cg6R with CgPDR1 G943S mutant; outline: as §1
[14] = test system: Nakaseomyces glabratus; experiment: Antifungal activity against Candida glabrata isolate Cg1S; outline: as §1
[15] = test system: Nakaseomyces glabratus; experiment: Antifungal activity against Candida glabrata isolate Cg15S; outline: as §1
[16] = test system: Nakaseomyces glabratus; experiment: Antifungal activity against Candida glabrata isolate Cg11S; outline: as §1
[17] = test system: Nakaseomyces glabratus; experiment: Antifungal activity against Candida glabrata isolate Cg22R with CgPDR1 L280F mutant; outline: as §1
[18] = test system: Nakaseomyces glabratus; experiment: Antifungal activity against Candida glabrata isolate Cg17S; outline: as §1

For `OC(Cn1cncn1)(Cn1cncn1)c1ccc(F)cc1F` [FLUCONAZOLE], the MIC80 [1] was 512 µg/mL (≈ 1670 µM), the MIC80 [2] was 256 µg/mL (≈ 836 µM) and the MIC80 [3] was 256 µg/mL (≈ 836 µM). For the same molecule, the MIC80 [4] was 32 µg/mL (≈ 104 µM), the MIC80 [5] was 32 µg/mL (≈ 104 µM) and the MIC80 [6] was 256 µg/mL (≈ 836 µM). It also gave an MIC80 [7] of 32 µg/mL (≈ 104 µM), an MIC80 [8] of 32 µg/mL (≈ 104 µM) and an MIC80 [9] of 128 µg/mL (≈ 418 µM). It also gave an MIC80 [10] of 64 µg/mL (≈ 209 µM), an MIC80 [11] of 128 µg/mL (≈ 418 µM) and an MIC80 [12] of 256 µg/mL (≈ 836 µM). The MIC80 [13] was 256 µg/mL (≈ 836 µM), the MIC80 [14] was 16 µg/mL (≈ 52.2 µM) and the MIC80 [15] was 16 µg/mL (≈ 52.2 µM). The MIC80 [16] was 32 µg/mL (≈ 104 µM), the MIC80 [17] was 256 µg/mL (≈ 836 µM) and the MIC80 [18] was 32 µg/mL (≈ 104 µM).
